For data set [1], the target named is Human immunodeficiency virus type 1 integrase (Human immunodeficiency virus 1) (UniProt Q7ZJM1). As to the kind of experiment: Inhibition of HIV1 His6-tagged integrase assessed as inhibition of interaction with recombinant flag-tagged LEDGF/p75 at 100 uM incubated for 30 mins prior to substrate addition measured after 1 hr by AlphaScreen assay. In short, it runs like this: (§1)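 AlphaScreen in 25 mM Tris-HCl pH 7.4, 150 mM NaCl, 1 mM MgCl2, 0.01% Tween-20 and 0.1% BSA. His6-integrase (300 nM final) was preincubated with compound for 30 min at 4°C. Flag-LEDGF/p75 (100 nM) was then added for 1 h at 4°C. Ni-chelate acceptor and anti-flag donor beads (20 μg/ml each) followed for 1 h at 30°C, protected from light. Acceptor emission was read.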
(In Alpha technology, singlet oxygen from a donor bead excites a nearby acceptor bead.)

In data set [2] the target is Human immunodeficiency virus type 1 integrase (Human immunodeficiency virus 1, UniProt Q7ZJM1). As to the kind of experiment: Inhibition of HIV1 His6-tagged integrase assessed as inhibition of interaction with recombinant flag-tagged LEDGF/p75 incubated for 30 mins prior to substrate addition measured after 1 hr by AlphaScreen assay. The method in brief:
as §1

Data set [3] is described as follows: Selectivity index, ratio of CC50 for human MT4 cells to EC50 for HIV 3B. Format: toxicity, cell-based. Particulars: read-out: Ratio CC50/EC50. The method in brief: (§2)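 HIV(IIIB) stock titrated on MT-4 cells to set the CCID50. MT-4 cells were infected with 100-300 CCID50 in the presence of five-fold serial compound dilutions. Protection from virus-induced cytopathic effect was read spectrophotometrically as MTT reduction to formazan by viable cells. EC50 is the concentration giving 50% protection. CC50 was determined in parallel on cells.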

The subject of data set [4] is Human immunodeficiency virus. As to the kind of experiment: Antiviral activity against HIV 3B infected in human MT4 cells assessed as inhibition of virus-induced cytopathic effect by MTT assay. It counts as functional, organism-based. Particulars: Human immunodeficiency virus 1, 3B. The method in brief: as §2
On the technique in general: Cytopathic effects are the visible damage that an infection or toxin causes in cultured cells.

Active and inactive are the calls of the source. No cut-off for these calls is given here.

Sequence of Human immunodeficiency virus type 1 integrase (Human immunodeficiency virus 1) (Q7ZJM1 as listed by the source): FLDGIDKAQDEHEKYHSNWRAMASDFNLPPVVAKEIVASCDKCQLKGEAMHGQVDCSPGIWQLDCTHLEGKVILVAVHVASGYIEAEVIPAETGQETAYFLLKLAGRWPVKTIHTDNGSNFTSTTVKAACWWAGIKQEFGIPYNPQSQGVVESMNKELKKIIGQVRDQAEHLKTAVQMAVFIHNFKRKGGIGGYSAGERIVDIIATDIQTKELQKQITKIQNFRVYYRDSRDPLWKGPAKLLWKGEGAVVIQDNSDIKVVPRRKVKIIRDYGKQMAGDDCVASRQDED
Sequence of Human immunodeficiency virus type 1 integrase (Q7ZJM1 whole entry): as the sequence (Q7ZJM1 as listed by the source) above

The inhibition is the change of the read-out against control, counted positive when it falls. `COc1ccc(/C=C2\SC(=S)N(C(C)CC(=O)O)C2=O)cc1` (stereo not given): in data set [1], the inhibition stood at 29%. As usually defined, the IC50 is the concentration that inhibits the measured activity by half. As to `CCC(C(=O)O)N1C(=O)/C(=C/c2ccc(OC)cc2)SC1=S` (stereo not given), in data set [1], the inhibition was 54%. Moreover, the half-inhibitory concentration (IC50) in data set [2] was > 100 µM. Take `COc1cc(/C=C2\SC(=S)N(C(C(=O)O)C(C)C)C2=O)ccc1O` (stereo not given): the inhibition in data set [1] was determined as 43%. As for `CCOc1cc(/C=C2\SC(=S)N(C(C(=O)O)C(C)C)C2=O)ccc1O` (stereo not given), the IC50 in data set [2] turned out to be 25 µM. As to `COc1ccc(/C=C2\SC(=S)N(C(C)C(=O)O)C2=O)cc1` (stereo not given), the inhibition in data set [1] came out at 47%.

In the case of `CC(C)C(C(=O)O)N1C(=O)/C(=C/c2ccc(O)cc2)SC1=S` (stereo not given), in data set [1], the inhibition was determined as 77%. Also, the IC50 in data set [2] was 43.7 µM. For `CC(C)C(C(=O)O)N1C(=O)/C(=C/c2cccc3ccccc23)SC1=S` (stereo not given), in that order: 89% and 18.7 µM. `COc1ccc2nc(/C=C3\SC(=S)N(C(C(=O)O)C(C)C)C3=O)ccc2c1` (stereo not given): the IC50 in data set [2] stood at 15.8 µM.

As for `COc1ccc(/C=C2\SC(=S)N(CC(=O)O)C2=O)cc1`, the inhibition in data set [1] came out at 36%. Still for that read-out and setting: the result for `CCOc1ccc(/C=C2\SC(=S)N(C(C(=O)O)C(C)C)C2=O)cc1OC` (stereo not given) reads 28%; that for `COc1ccc(/C=C2\SC(=S)N(C(C(=O)O)C(C)C)C2=O)cc1OC` (stereo not given), “inactive”. As usually defined, the EC50 is the concentration at which the effect is half-maximal. With `COc1ccc(/C=C2\SC(=S)N(CCC(=O)O)C2=O)cc1`, the selectivity ratio in data set [3] was 61. For the same molecule, the inhibition in data set [1] is 66%. Moreover, the EC50 in data set [4] came to 2.41 µM. Also, the half-inhibitory concentration (IC50) in data set [2] was > 100 µM. Regarding `COc1ccc(/C=C2\SC(=S)N(C(C(=O)O)C(C)C)C2=O)cc1` (stereo not given), the IC50 in data set [2] amounted to 41.3 µM. Turning to `CCOc1cc(/C=C2\SC(=S)N(C(C(=O)O)C(C)C)C2=O)ccc1OC` (stereo not given), the inhibition in data set [1] amounted to 20%.
